Published values from different studies.
Each line is one published result; the experiments were not run side by side.
ADRA2C: Alpha-2C adrenergic receptor (ADRA2C, Homo sapiens, UniProt P18825)
ESR1: Estrogen receptor (ESR1, Homo sapiens, UniProt P03372)
OPRL1: Nociceptin receptor (OPRL1, Homo sapiens, UniProt P41146)
nupG: nupG (Escherichia coli, UniProt P0AFF4)
PIK3C3: Phosphatidylinositol 3-kinase catalytic subunit type 3 (PIK3C3, Homo sapiens, UniProt Q8NEB9)

For `CCOc1cc(-c2nncn2C)ccc1Nc1ncc2cc(C)nc(NCC(C)(C)C)c2n1`, the Kd was 0.071 µM (Serine/threonine-protein kinase PLK4 (PLK4, Homo sapiens, UniProt O00444); binding; competition with immobilised ligand).
`CN1CCN(c2ccc(Nc3ncc4cc(C#N)c(=O)n(C5CCCC5)c4n3)cc2)CC1` gave an IC50 of > 10 µM (Calcium/calmodulin-dependent protein kinase type II subunit beta (CAMK2B, Homo sapiens, UniProt Q13554); enzyme activity; inhibitor).
`Nc1nc2c(ncn2[C@@H]2O[C@H](COP(=O)(O)OP(=O)(O)O)[C@@H](OP(=O)(O)OP(=O)(O)O)[C@H]2O)c(=O)[nH]1` gave a Kd of 493 µM (pgk (Escherichia coli, UniProt P0A799); binding; ITC).
For `CCCCN1CCC(COC(=O)c2ccc(N)c(OCF)c2)CC1`, the Ki was 778 nM (ADRA2C; cell-free assay; radioligand).
`Cc1occc(=O)c1O` gave a Ki of 7200 nM (Carbonic anhydrase 14 (CA14, Homo sapiens, UniProt Q9ULX7); enzyme activity; inhibitor; stopped-flow).
With `COc1ccccc1/C=C/C(=O)NC(=S)Nc1ccc(S(=O)(=O)N(C)c2ccccc2)cc1` the EC50 was 300 nM (G-protein coupled receptor 55 (GPR55, Homo sapiens, UniProt Q9Y2T6); β-arrestin recruitment; agonist).
For `C[C@]12CC[C@H](O)CC1=CC[C@@H]1[C@@H]2CC[C@]2(C)C(c3cccnc3)=CC[C@@H]12`, the Ki was 390 nM (ESR1; ligand displacement in cells; radioligand).
`CCOC(=O)[C@@]12C[C@@H]1[C@@H](n1ccc3c(NC)nc(C#Cc4ccccc4)nc31)[C@H](O)[C@@H]2O` has a Ki of > 10000 nM (OPRL1; ligand displacement; radioligand).
`CNCC[C@@H](Oc1ccccc1CCCF)c1ccccc1` gave a Ki of 23 nM (Norepinephrine transporter (Slc6a2, Rattus norvegicus, UniProt Q9WTR4); ligand displacement; radioligand; cell membranes).
`Nc1nc2c(ncn2[C@@H]2O[C@H](CO)[C@@H](O)[C@H]2O)c(=O)[nH]1` has a Kd of 46.7 µM (nupG; binding; ITC).
With `CCC(S)C(C)CO` (centres unmarked) the EC50 was 1400 nM (OR2M3 (Homo sapiens, UniProt Q8NG83); cAMP; agonist; luciferase).
The Ki of `CCCNc1nc2ccccc2n1Cc1ccc(Cl)cc1` is reported as 434 nM (ADRA2C; ligand displacement; radioligand).
For `C=CC(=O)N1CCC(C(=O)N(C)CC(=O)N2CCN(c3nc(-c4cnc(N)nc4C(F)F)nc(N4CCOCC4)n3)CC2)CC1`, the Kd was 0.275 µM (PIK3C3; binding; competition with immobilised ligand).
With `CCOC(=O)[C@@]12C[C@@H]1[C@@H](n1cnc3c(NC)nc(C#Cc4ccc(Cl)s4)nc31)[C@H](O)[C@@H]2O` the Ki was > 10000 nM (OPRL1; ligand displacement; radioligand).
The Kd of `Nc1ncnc2c1ncn2[C@@H]1O[C@H](CO)[C@@H](O)[C@H]1O` is reported as 99.7 µM (nupG; binding; ITC).
`C[C@H]1Oc2cc(cnc2N)-c2c(nn(C)c2C#N)CN(C)C(=O)c2ccc(F)cc21` gave a Ki of 32.7 nM (Mitogen-activated protein kinase kinase kinase 13 (MAP3K13, Homo sapiens, UniProt O43283); cell-free assay; lysate).
`Cc1nc(NC(=O)N2CCC[C@H]2C(N)=O)sc1-c1ccnc(C(C)(C)C(F)(F)F)c1` gave a Kd of 24.5 µM (PIK3C3; binding; competition with immobilised ligand).
The Kd of `Oc1ccccc1F` is reported as 20000 µM (Iodotyrosine deiodinase (Haliscomenobacter hydrossis, UniProt F4KU78); binding; fluorescence).
`CCC(=O)N1CCC(C(=O)NCC(=O)N2CCN(c3nc(-c4cnc(N)nc4C(F)F)nc(N4CCOCC4)n3)CC2)CC1` has a Kd of 0.1 µM (PIK3C3; binding; competition with immobilised ligand).
`C[C@]12CCC3=C4CCC(=O)C=C4CC[C@H]3[C@@H]1CC[C@@]2(O)CC#N` has an EC50 of > 25000 nM (ESR1; reporter gene; agonist).
